Activity calls are given as the source filed them. The calls are words filed in the database; no cut-off is given here.
Assays:
[1] = biological target: T1, ATP-binding cassette sub-family C member 2 (Homo sapiens, UniProt Q92887); assay: Inhibition of ABCC2 overexpressed in MDCK cells […] by flow cytometric-based chloromethylfluorescein-diacetate accumulation assay; type: cell-based
[2] = biological target: T2, Broad substrate specificity ATP-binding cassette transporter ABCG2 (Homo sapiens, UniProt Q9UNQ0); assay: Inhibition of ABCG2 over-expressed in human MCF7/Topo cells at 7 to 10 uM by flow cytometric-based mitoxantrone efflux assay relative to fumitremorgin C; type: cell-based
T2 sequence (Q9UNQ0 whole entry): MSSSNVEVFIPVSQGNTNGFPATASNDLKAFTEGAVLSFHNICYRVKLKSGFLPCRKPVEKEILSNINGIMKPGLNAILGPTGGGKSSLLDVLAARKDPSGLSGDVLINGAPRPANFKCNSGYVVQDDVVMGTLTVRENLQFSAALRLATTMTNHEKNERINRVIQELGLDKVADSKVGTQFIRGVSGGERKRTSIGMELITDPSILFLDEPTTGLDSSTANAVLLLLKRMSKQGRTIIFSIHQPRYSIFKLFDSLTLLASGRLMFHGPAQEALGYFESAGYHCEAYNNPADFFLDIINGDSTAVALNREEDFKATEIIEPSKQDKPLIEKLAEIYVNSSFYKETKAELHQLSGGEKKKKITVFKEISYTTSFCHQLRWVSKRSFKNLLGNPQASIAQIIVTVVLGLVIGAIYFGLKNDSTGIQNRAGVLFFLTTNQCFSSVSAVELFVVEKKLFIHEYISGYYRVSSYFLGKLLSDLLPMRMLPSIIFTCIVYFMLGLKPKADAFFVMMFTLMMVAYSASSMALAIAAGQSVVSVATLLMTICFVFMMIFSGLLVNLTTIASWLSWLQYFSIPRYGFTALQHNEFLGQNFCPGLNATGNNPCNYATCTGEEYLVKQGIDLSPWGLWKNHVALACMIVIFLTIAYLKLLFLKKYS
Summary of the method: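 MCF-7/Topo cells, 1 × 10^6/mL, loaded 30 min at 37 °C with 20 µM mitoxantrone plus compound, then 1 h efflux in drug-free medium; flow cytometry. Maximal inhibition = effect at highest tested concentration (7 or 10 µM) relative to 10 µM fumitremorgin C (100%, ice-kept sample); geometric mean fluorescence.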

[3] = biological target: T3, ATP-dependent translocase ABCB1 (Homo sapiens, UniProt P08183); assay: Inhibition of ABCB1 overexpressed in human KBv1 cells by flow cytometric-based calcein-AM efflux assay; type: cell-based
[4] = biological target: T2, Broad substrate specificity ATP-binding cassette transporter ABCG2; assay: Inhibition of ABCG2 overexpressed in human MCF7/Topo cells by flow cytometric-based mitoxantrone efflux assay; type: cell-based
Summary of the method: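 MCF-7/Topo cells, 1 × 10^6/mL, incubated 30 min at 37 °C/5% CO2 with 20 µM mitoxantrone and graded modulator; washed, 1 h efflux in drug-free medium at 37 °C, PBS resuspension, flow cytometry.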

[5] = biological target: T3, ATP-dependent translocase ABCB1; assay: (§1) Inhibition of ABCB1 overexpressed in human KBv1 cells at 10 uM by flow cytometric-based calcein-AM efflux assay; type: cell-based; conditions: kbv1, 10 µM
Summary of the method: (§2)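 Done on KBv1 cells (ABCB1-overexpressing KB subclone), maintained in DMEM with 10% FCS and 270 ng/mL vinblastine. Intracellular calcein fluorescence from calcein-AM was measured by flow cytometry in the presence of test compound.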

[6] = biological target: T1, ATP-binding cassette sub-family C member 2; assay: Inhibition of ABCC2 overexpressed in MDCK cells […] up to 50 uM by flow cytometric-based chloromethylfluorescein-diacetate accumulation assay; type: cell-based; conditions: dog
ABCB1 [7] = biological target: T4, ABCB1 (Homo sapiens, UniProt P08183); assay: as §1; type: cell-based; conditions: KBv1 cells overexpressing ABCB1, probe calcein-AM; summary of the method: as §2
MCF7 [8] = assay: Cytotoxicity against ABCG2 positive topotecan-resistant human MCF7 cells up to 500 uM by chemosensitivity assay; type: functional, cell-based
Summary of the method: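 MCF-7/Topo cells (ABCG2-overexpressing, kept in EMEM with 5% FCS and 0.55 µM topotecan) were seeded into 96-well plates and grown 2-3 days. Test compound alone was then given under permanent exposure, against vehicle, with 16 wells per concentration. Cells were fixed with glutardialdehyde at various times and stained with crystal violet. A578 was read and corrected T/C% calculated.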

MCF7 [9] = assay: Potentiation of ABCG2 positive topotecan-induced cytotoxicity in topotecan-resistant human MCF7 cells at 100 nM by chemosensitivity assay
MCF7 [10] = assay: Cytotoxicity against ABCG2 positive topotecan-resistant human MCF7 cells up to 100 nM by chemosensitivity assay
[11] = Cytotoxicity against ABCG2 negative human U373MG cells by chemosensitivity assay; type: ADME, cell-based; conditions: u-373mg atcc
Summary of the method: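 Proliferating ABCG2/ABCB1-nonexpressing U-373 MG glioblastoma cells (EMEM, 5% FCS, 37 °C, 5% CO2) seeded in 96-well plates, medium replaced after 2-3 days with drug or vehicle (1000-fold feed solutions); 16 wells per concentration. Cells fixed with glutardialdehyde at various times, stained with crystal violet, absorbance 578 nm; corrected T/C and cytocidal effect calculated.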

ABCB1 [12] = biological target: T4, ABCB1; assay: Inhibition of ABCB1 overexpressed in human KBv1 cells at 100 uM by flow cytometric-based calcein-AM efflux assay; type: cell-based; conditions: KBv1 cells overexpressing ABCB1, probe calcein-AM; summary of the method: as §2

T1 sequence (Q92887 whole entry): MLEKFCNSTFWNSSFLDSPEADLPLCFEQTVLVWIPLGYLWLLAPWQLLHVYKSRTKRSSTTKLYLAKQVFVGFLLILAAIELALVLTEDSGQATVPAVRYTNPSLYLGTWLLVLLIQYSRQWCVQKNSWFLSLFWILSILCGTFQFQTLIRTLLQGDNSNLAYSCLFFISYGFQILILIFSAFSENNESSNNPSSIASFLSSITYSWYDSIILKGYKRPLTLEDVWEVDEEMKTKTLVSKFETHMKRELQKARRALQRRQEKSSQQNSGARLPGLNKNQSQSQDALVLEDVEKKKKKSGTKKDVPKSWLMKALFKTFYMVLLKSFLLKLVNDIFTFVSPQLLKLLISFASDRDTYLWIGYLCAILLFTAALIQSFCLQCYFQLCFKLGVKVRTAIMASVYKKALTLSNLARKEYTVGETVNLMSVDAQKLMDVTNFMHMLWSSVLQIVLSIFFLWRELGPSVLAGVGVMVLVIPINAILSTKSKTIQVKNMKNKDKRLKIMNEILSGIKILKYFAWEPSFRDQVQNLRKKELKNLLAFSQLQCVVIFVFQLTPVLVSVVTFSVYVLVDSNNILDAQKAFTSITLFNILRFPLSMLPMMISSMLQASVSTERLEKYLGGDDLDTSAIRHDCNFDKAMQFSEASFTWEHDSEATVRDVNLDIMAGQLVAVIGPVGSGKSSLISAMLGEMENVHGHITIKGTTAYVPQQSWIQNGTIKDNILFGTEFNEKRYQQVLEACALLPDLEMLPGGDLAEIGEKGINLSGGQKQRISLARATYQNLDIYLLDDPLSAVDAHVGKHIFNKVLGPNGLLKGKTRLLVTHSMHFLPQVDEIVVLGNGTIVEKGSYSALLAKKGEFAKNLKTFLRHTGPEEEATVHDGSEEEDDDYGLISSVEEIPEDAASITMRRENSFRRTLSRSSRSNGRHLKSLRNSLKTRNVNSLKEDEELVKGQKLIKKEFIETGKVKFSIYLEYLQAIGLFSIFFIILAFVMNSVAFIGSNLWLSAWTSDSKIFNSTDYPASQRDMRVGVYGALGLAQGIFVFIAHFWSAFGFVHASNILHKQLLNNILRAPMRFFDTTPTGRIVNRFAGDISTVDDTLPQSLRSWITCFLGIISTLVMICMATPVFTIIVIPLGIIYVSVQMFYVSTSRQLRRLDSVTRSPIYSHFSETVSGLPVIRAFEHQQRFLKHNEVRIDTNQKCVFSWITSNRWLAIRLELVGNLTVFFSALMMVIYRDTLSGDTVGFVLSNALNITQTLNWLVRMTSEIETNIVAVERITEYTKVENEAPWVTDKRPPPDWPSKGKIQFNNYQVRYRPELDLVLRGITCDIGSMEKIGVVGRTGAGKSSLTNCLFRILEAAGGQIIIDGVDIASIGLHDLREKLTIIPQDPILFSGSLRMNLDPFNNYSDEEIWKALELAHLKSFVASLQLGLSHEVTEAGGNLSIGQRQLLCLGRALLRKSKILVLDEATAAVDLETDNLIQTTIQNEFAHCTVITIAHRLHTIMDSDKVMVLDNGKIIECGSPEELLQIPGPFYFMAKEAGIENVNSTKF
T4 sequence (P08183 whole entry): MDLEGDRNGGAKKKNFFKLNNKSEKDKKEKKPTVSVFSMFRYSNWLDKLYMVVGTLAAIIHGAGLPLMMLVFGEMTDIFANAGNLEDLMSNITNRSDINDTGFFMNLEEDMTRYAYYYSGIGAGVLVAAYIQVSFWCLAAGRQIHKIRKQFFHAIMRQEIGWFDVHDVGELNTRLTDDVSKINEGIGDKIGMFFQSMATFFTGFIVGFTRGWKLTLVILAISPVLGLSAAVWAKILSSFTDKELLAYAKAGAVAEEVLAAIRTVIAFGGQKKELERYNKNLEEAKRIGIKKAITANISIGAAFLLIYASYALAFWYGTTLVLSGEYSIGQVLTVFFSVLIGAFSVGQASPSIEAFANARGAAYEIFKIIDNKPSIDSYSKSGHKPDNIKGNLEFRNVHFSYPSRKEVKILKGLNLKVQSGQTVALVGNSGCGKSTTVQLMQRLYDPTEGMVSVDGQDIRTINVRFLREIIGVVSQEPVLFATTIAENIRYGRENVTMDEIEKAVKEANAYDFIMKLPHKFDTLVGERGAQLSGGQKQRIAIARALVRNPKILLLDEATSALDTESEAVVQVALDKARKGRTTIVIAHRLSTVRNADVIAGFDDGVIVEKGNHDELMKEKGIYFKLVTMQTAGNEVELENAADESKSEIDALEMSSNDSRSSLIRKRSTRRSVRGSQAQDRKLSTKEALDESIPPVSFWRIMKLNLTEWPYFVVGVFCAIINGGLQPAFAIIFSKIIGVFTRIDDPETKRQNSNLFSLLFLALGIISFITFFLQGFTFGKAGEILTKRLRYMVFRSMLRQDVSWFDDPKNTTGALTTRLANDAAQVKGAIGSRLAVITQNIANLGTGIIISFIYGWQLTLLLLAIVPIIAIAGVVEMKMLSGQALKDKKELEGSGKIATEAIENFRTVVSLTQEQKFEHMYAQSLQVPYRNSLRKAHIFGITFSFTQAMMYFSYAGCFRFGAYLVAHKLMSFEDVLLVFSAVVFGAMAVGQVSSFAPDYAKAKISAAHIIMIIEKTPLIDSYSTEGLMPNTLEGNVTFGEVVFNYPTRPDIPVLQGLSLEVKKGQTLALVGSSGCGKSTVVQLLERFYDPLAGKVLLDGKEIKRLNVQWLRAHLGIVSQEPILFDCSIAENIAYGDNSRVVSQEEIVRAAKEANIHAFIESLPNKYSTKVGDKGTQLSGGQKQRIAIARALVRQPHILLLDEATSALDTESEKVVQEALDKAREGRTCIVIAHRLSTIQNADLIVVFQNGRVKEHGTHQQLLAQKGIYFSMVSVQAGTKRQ
T3 sequence (P08183 whole entry): as above

| Compound | IC50 [1] | inhibition (INH) [2] | IC50 [3] | IC50 [4] | Activity [6] | also measured |
| --- | --- | --- | --- | --- | --- | --- |
| COC(=O)c1ccc(C(=O)Nc2ccc(CCN3CCc4cc(OC)c(OC)cc4C3)cc2)cc1NC(=O)c1cnccn1 | > 50 µM | 38% | > 20 µM | 632 nM | – | – |
| COC(=O)c1ccc(C(=O)Nc2ccc(CCN3CCc4cc(OC)c(OC)cc4C3)cc2)cc1NC(=O)c1ccc2ncccc2c1 | – | 25% | – | 179 nM | – | Activity [5]: Not Active |
| COC(=O)c1ccc(C(=O)Nc2ccc(CCN3CCc4cc(OC)c(OC)cc4C3)cc2)cc1NC(=O)c1cnc2ccccc2n1 | – | 55% | > 34 µM | 183 nM | – | – |
| COc1cc(NC(=O)c2cnc3ccccc3c2)cc(C(=O)Nc2ccc(CCN3CCc4cc(OC)c(OC)cc4C3)cc2)c1 | – | 43% | > 15 µM | 977 nM | Not Active | – |
| COc1cc2c(cc1OC)CN(CCc1ccc(NC(=O)c3cccc4c(=O)c5cccc(OC)c5[nH]c34)cc1)CC2 | – | 46% | – | – | Not Active | – |
| CCCCC/C=C\C\C=C/C=C/C=C/[C@@H](SC[C@@H](NC(=O)CC[C@H](N)C(=O)O)C(=O)NCC(=O)O)[C@@H](O)CCCC(=O)O [LEUKOTRIEN C4] | < 0.15 µM | – | – | – | – | – |
| COc1cc2c(cc1OC)CN(CCc1ccc(NC(=O)c3cc(NC(=O)c4cnc5ccccc5c4)c(OC)c(OC)c3)cc1)CC2 | – | 36% | > 17 µM | 858 nM | Not Active | – |
| COc1ccc2c3c([nH]c2c1)[C@H](CC(C)C)N1C(=O)[C@H](CCC(=O)OC(C)(C)C)NC(=O)[C@@H]1C3 | > 50 µM | – | – | – | – | inhibition at 10 µM (ABCB1 [7]): 1.6%; Activity (MCF7 [8]): Active; Activity (MCF7 [9]): Active |
| COC(=O)c1ccc(C(=O)Nc2ccc(CCN3CCc4cc(OC)c(OC)cc4C3)cc2)cc1NC(=O)c1cnc2ccccc2c1 | – | 41% | 9.45 µM | 119 nM | Not Active | Activity (MCF7 [10]): Active; Activity [11]: Toxic |
| COc1cc2c(cc1OC)CN(CCc1ccc(NC(=O)c3ccc(C)c(NC(=O)c4cnc5ccccc5c4)c3)cc1)CC2 | > 50 µM | 52% | > 15 µM | 1990 nM | – | – |
| COc1ccc(C(=O)Nc2ccc(CCN3CCc4cc(OC)c(OC)cc4C3)cc2)cc1NC(=O)c1cnc2ccccc2c1 | – | 63% | > 6 µM | 317 nM | Not Active | – |
| COc1cc2c(cc1OC)CN(CCc1ccc(NC(=O)c3cc(OC)c(OC)cc3NC(=O)c3cnc4ccccc4c3)cc1)CC2 | – | 39% | – | 916 nM | Not Active | – |
| COC(=O)c1ccc(C(=O)Nc2ccc(CCN3CCc4cc(OC)c(OC)cc4C3)cc2)cc1NC(=O)c1cnc(C)cn1 | > 20 µM | 44% | > 57 µM | 552 nM | – | – |
| COC(=O)c1ccc(C(=O)Nc2ccc(CCN3CCc4cc(OC)c(OC)cc4C3)cc2)cc1NC(=O)c1cccnc1 | > 20 µM | 47% | > 14 µM | 1020 nM | – | – |
| COc1ccc2c3c([nH]c2c1)[C@H](C=C(C)C)N1C(=O)[C@@H]2CCCN2C(=O)[C@@H]1C3 [FUMITREMORGIN] | – | 100% | – | > 11000 nM | Not Active | inhibition at 10 µM (ABCB1 [7]): 0.8%; inhibition at 100 µM (ABCB1 [12]): 22% |
| CN(C)C(=O)CCSC(SCCC(=O)O)c1cccc(/C=C/c2ccc3ccc(Cl)cc3n2)c1 (stereo unspecified) [MK-571] | > 1 µM | – | – | – | – | – |
| COC(=O)c1ccc(C(=O)Nc2ccc(CCN3CCc4cc(OC)c(OC)cc4C3)cc2)cc1NC(=O)c1ccc2ccccc2n1 | > 20 µM | 56% | > 29 µM | 60 nM | – | Activity (MCF7 [9]): Active |
